Results on 15 molecules are retold here after ChEMBL document CHEMBL1125613, “Synthesis, receptor binding, and tissue distribution of 7 alpha- and 11 beta-substituted (17 alpha,20E)- and (17 alpha,20Z)-21-[125I]iodo-19-norpregna-1,3,5(10),20-tetraene-3,17-diols” (J Med Chem, 1991).

SMILES strings stand for the structures.

The first series deals with Estrogen receptor (Mus musculus) (UniProt O08537+P19785). Nature of the series: Relative binding affinity for murine cytoplasmic estrogen receptor as displacement of [3H]estradiol. The class given is protein assay.
Sequence of Estrogen receptor (Mus musculus) (O08537 whole entry, looked up): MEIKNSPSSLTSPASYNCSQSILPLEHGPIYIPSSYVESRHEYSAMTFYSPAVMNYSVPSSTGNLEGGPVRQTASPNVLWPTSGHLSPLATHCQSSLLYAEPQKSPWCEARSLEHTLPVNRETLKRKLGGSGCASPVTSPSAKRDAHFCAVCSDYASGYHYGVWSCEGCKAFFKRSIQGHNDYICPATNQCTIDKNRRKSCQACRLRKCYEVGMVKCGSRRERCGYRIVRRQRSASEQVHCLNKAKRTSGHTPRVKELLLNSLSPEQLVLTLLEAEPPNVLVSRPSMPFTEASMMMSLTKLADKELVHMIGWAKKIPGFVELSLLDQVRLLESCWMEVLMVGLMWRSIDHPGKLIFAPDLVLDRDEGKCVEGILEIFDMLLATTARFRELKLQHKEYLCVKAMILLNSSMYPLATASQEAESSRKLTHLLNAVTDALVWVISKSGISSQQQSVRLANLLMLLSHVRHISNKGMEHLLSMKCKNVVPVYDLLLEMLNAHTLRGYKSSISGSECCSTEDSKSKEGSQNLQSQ
Sequence of Estrogen receptor (Mus musculus) (P19785 whole entry, looked up): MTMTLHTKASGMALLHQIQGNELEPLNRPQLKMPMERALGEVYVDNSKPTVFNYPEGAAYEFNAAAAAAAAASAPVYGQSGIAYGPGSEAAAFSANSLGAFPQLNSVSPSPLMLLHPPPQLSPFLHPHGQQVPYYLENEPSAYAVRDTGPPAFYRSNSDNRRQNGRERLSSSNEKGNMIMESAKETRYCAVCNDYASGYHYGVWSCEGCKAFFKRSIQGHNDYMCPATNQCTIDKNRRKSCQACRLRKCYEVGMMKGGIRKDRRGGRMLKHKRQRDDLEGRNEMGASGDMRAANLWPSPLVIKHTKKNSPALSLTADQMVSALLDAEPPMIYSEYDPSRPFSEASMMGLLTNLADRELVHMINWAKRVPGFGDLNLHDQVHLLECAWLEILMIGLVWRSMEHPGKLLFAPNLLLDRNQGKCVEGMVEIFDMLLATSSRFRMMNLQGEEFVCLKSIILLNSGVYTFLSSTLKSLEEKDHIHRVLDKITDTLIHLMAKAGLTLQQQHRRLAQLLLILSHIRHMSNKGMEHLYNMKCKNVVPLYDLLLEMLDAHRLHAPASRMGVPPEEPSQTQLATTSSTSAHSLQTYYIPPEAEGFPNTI
Conditions: not given
Put shortly:
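Murine uterine cytoplasmic extract incubated 18 h at 0–4 °C with 20 nM [3H]estradiol, with or without competitor at 2 nM to 20 μM. Concentration for 50% competition of specific binding was read from the curve. RBA = 100 × ratio of estradiol to competitor concentration at 50% competition. Mean of three experiments.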
For orientation: Loss of bound radioactivity is the signal in a displacement assay; it reports binding, not function.
Molecule `CO[C@H]1C[C@@]2(C)[C@@H](CC[C@@]2(O)/C=C/I)[C@@H]2CCc3cc(O)ccc3[C@H]21` yielded a relative binding affinity (RBA) of 27.7. The molecule `CO[C@H]1C[C@@]2(C)[C@@H](CC[C@@]2(O)/C=C\I)[C@@H]2CCc3cc(O)ccc3[C@H]21` had a relative binding affinity (RBA) of 32. Still for that read-out and setting: the result for `C#C[C@]1(O)CC[C@H]2[C@@H]3[C@H](C)Cc4cc(O)ccc4[C@H]3CC[C@@]21C` reads 73.1; that for `C[C@]12CC[C@@H]3c4ccc(O)cc4CC[C@H]3[C@@H]1CC[C@@]2(O)/C=C\I`, 46.7; that for `C#C[C@]1(O)CC[C@H]2[C@@H]3CCc4cc(O)ccc4[C@H]3[C@@H](OCC)C[C@@]21C`, 21. With `C#C[C@]1(O)CC[C@H]2[C@@H]3CCc4cc(O)ccc4[C@H]3[C@@H](OC)C[C@@]21C`, the relative binding affinity (RBA) was determined as 15.3. The molecule `C[C@]12CC[C@@H]3c4ccc(O)cc4CC[C@H]3[C@@H]1CC[C@@]2(O)/C=C/I` returned a relative binding affinity (RBA) of 32.8. Still for that read-out and setting: the result for `CCO[C@H]1C[C@@]2(C)[C@@H](CC[C@@]2(O)/C=C\I)[C@@H]2CCc3cc(O)ccc3[C@H]21` reads 30.8. The same measure, in the same setting: for `C[C@@H]1Cc2cc(O)ccc2[C@H]2CC[C@@]3(C)[C@@H](CC[C@@]3(O)/C=C\I)[C@H]12` the value was 44.9. `CCO[C@H]1C[C@@]2(C)[C@@H](CC[C@@]2(O)/C=C/I)[C@@H]2CCc3cc(O)ccc3[C@H]21` returned a relative binding affinity (RBA) of 21.6.

The molecule `C=C[C@]1(O)CC[C@H]2[C@@H]3[C@H](C)Cc4cc(O)ccc4[C@H]3CC[C@@]21C` returned a relative binding affinity (RBA) of 58.1. Still for that read-out and setting: the result for `C[C@@H]1Cc2cc(O)ccc2[C@H]2CC[C@@]3(C)[C@@H](CC[C@@]3(O)/C=C/I)[C@H]12` reads 43.2; that for `C=C[C@]1(O)CC[C@H]2[C@@H]3CCc4cc(O)ccc4[C@H]3[C@@H](OC)C[C@@]21C`, 13.5.

The species entered for another series is Rattus norvegicus. Briefly: Biodistribution studied in the ovaries of immature Fischer female rats at 5 hour. The class given is ADME, organism-based, Female gonad. The conditions noted are these: in vivo. Put shortly: (§1)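 Immature female Fischer rats (24 days old, 55–60 g), unanesthetized in retention cages, given 3 μCi (111 kBq) nca 125I-labeled steroid in 200 μL via lateral tail vein. Vehicle was 9% ethanol in saline with 1% Tween-80, filtered 0.22 μm. Killed at 5 h under ether; tissues KCl-washed, blotted, weighed, gamma-counted; % ID/g, average of 4–5 rats, % CV.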
In turn, `C[C@@H]1Cc2cc(O)ccc2[C@H]2CC[C@@]3(C)[C@@H](CC[C@@]3(O)/C=C/[125I])[C@H]12` showed a Concentration of 2.91%.

The next series is filed under the species Rattus norvegicus. Nature of the series: Biodistribution studied in the adrenals of immature Fischer female rats at 5 hour. The class given is ADME, organism-based, Adrenal gland. The conditions noted are these: in vivo. The procedure, abridged: as §1
The molecule `C[C@@H]1Cc2cc(O)ccc2[C@H]2CC[C@@]3(C)[C@@H](CC[C@@]3(O)/C=C\[125I])[C@H]12` came in with a Concentration of 0.88%.
